Measurements published in ChEMBL document CHEMBL4152223 (Eur J Med Chem, 2018).
Converted amounts (≈) assume the structure as drawn. The source made the active and inactive calls. The rule behind the calls is not given here.

Legend:
Mycobacterium avium [1] = assay: Antimycobacterial activity against INH/RIF/OFX resistant Mycobacterium avium 330/88 after 21 days; assay type: functional; details: 330/88, 504 h
[2] = Selectivity index, ratio of IC50 for human HepG2 cells to MIC for Mycobacterium tuberculosis H37Rv after 14 days; assay type: toxicity; details: read-out: Selectivity Index
Procedure, shortened: (§1)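 SI is calculated as HepG2 IC50 divided by MIC. HepG2 cells (passage 2-4) were grown in EMEM with 10% FBS, L-glutamine and non-essential amino acids. Compounds in DMSO were tested in triplicate at eight concentrations, and viability was read by MTS tetrazolium reduction. IC50 is the concentration reducing viability to 50% of control. 10% DMSO served as the 0% viability control.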

[3] = test system: Mycobacterium tuberculosis; assay: Antimycobacterial activity against Mycobacterium tuberculosis H37Rv after 14 days; assay type: functional; details: 336 h
Mycobacterium kansasii [4] = assay: Antimycobacterial activity against Mycobacterium kansasii 235/80 after 14 days; assay type: functional; details: 235/80, 336 h
Mycobacterium kansasii [5] = assay: Antimycobacterial activity against Mycobacterium kansasii 6509/96 after 7 days; assay type: functional; details: 6509/96, 168 h
Mycobacterium kansasii [6] = assay: Antimycobacterial activity against Mycobacterium kansasii 235/80 after 7 days; assay type: functional; details: 235/80, 168 h
[7] = Selectivity index, ratio of IC50 for human HepG2 cells to MIC for Mycobacterium kansasii 6509/96; assay type: toxicity; details: read-out: Selectivity Index; procedure, shortened: as §1
Mycobacterium kansasii [8] = assay: Antimycobacterial activity against Mycobacterium kansasii 6509/96 after 14 days; assay type: functional; details: 6509/96, 336 h
[9] = Selectivity index, ratio of IC50 for human HepG2 cells to MIC for Mycobacterium kansasii 235/80; assay type: toxicity; details: read-out: Selectivity Index; procedure, shortened: as §1
Mycobacterium kansasii [10] = assay: Antimycobacterial activity against Mycobacterium kansasii 6509/96 after 21 days; assay type: functional; details: 6509/96, 504 h
[11] = test system: Mycobacterium tuberculosis; assay: Antimycobacterial activity against Mycobacterium tuberculosis H37Rv after 21 days; assay type: functional; details: 504 h
Mycobacterium avium [12] = assay: Antimycobacterial activity against INH/RIF/OFX resistant Mycobacterium avium 330/88 after 14 days; assay type: functional; details: 330/88, 336 h
HepG2 = assay: Cytotoxicity against human HepG2 cells assessed as reduction in cell viability by MTS assay; assay type: cell-based
Procedure, shortened: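 HepG2 human hepatocellular carcinoma cells (passage 2-4) were cultured in Eagle's MEM with 10% FBS, 1% L-glutamine and non-essential amino acids. Compounds were dissolved in DMSO and tested in triplicate at eight concentrations. Viability was read by colorimetric MTS tetrazolium reduction. Controls were 100% viability and 0% viability (10% DMSO). IC50 is the concentration reducing viability to 50% of control.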

Mycobacterium kansasii [13] = assay: Antimycobacterial activity against Mycobacterium kansasii 235/80 after 21 days; assay type: functional; details: 235/80, 504 h
[14] = test system: Mycobacterium tuberculosis; assay: Antimycobacterial activity against Mycobacterium tuberculosis H37Rv after 25 days by drop dilution method; assay type: functional, organism-based
[15] = test system: Mycobacterium tuberculosis; assay: Effect on short chain fatty acid acid synthesis in Mycobacterium tuberculosis H37Rv at 40 uM preincubated for 1 hr followed by [14C]glucose addition and measured after 24 hrs by TLC analysis; assay type: functional, organism-based
[16] = biological target: T1, Enoyl-[acyl-carrier-protein] reductase [NADH] (Mycobacterium tuberculosis) (UniProt P9WGR1); assay: Inhibition of Mycobacterium tuberculosis H37Rv InhA assessed as reduction of methyl esters of fatty acid synthesis at 40 uM preincubated for 1 hr followed by [14C]glucose addition and measured after 24 hrs by TLC analysis
T1 sequence (whole entry): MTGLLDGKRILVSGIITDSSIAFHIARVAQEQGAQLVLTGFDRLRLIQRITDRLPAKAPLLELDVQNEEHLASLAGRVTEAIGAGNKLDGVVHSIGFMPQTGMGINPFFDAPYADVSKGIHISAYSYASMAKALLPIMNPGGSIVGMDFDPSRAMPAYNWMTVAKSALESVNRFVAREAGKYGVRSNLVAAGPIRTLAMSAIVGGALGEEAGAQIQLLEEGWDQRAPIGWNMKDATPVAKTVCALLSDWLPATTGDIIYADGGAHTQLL

[17] = biological target: T1, Enoyl-[acyl-carrier-protein] reductase [NADH] (Mycobacterium tuberculosis); assay: Inhibition of Mycobacterium tuberculosis H37Rv InhA assessed as reduction of cardiolipin synthesis at 40 uM preincubated for 1 hr followed by [14C]glucose addition and measured after 24 hrs by TLC analysis
[18] = biological target: T1, Enoyl-[acyl-carrier-protein] reductase [NADH] (Mycobacterium tuberculosis); assay: Inhibition of Mycobacterium tuberculosis H37Rv InhA assessed as reduction of trehalose monomycolate synthesis at 40 uM preincubated for 1 hr followed by [14C]glucose addition and measured after 24 hrs by TLC analysis
[19] = biological target: T1, Enoyl-[acyl-carrier-protein] reductase [NADH] (Mycobacterium tuberculosis); assay: Inhibition of Mycobacterium tuberculosis H37Rv InhA assessed as reduction of methoxy and keto mycolic acid synthesis at 40 uM preincubated for 1 hr followed by [14C]glucose addition and measured after 24 hrs by TLC analysis
[20] = biological target: T1, Enoyl-[acyl-carrier-protein] reductase [NADH] (Mycobacterium tuberculosis); assay: Inhibition of Mycobacterium tuberculosis H37Rv InhA assessed as reduction of phosphatidylethanolamine synthesis at 40 uM preincubated for 1 hr followed by [14C]glucose addition and measured after 24 hrs by TLC analysis
[21] = test system: Mycobacterium tuberculosis; assay: Antimycobacterial activity against Mycobacterium tuberculosis H37Rv over producing InhA after 25 days by drop dilution method; assay type: functional, organism-based
[22] = biological target: T1, Enoyl-[acyl-carrier-protein] reductase [NADH] (Mycobacterium tuberculosis); assay: Inhibition of Mycobacterium tuberculosis H37Rv InhA assessed as reduction of alpha mycolic acid synthesis at 40 uM preincubated for 1 hr followed by [14C]glucose addition and measured after 24 hrs by TLC analysis
[23] = biological target: T1, Enoyl-[acyl-carrier-protein] reductase [NADH] (Mycobacterium tuberculosis); assay: Inhibition of Mycobacterium tuberculosis H37Rv InhA assessed as reduction of trehalose dimycolate synthesis at 40 uM preincubated for 1 hr followed by [14C]glucose addition and measured after 24 hrs by TLC analysis

Compound | MIC (Mycobacterium avium [1]) | selectivity ratio at 336 h [2] | MIC [3] | MIC (Mycobacterium kansasii [4]) | MIC (Mycobacterium kansasii [5]) | MIC (Mycobacterium kansasii [6]) | selectivity ratio [7] | MIC (Mycobacterium kansasii [8]) | selectivity ratio [9] | MIC (Mycobacterium kansasii [10]) | MIC [11] | MIC (Mycobacterium avium [12]) | IC50 (HepG2) | MIC (Mycobacterium kansasii [13]) | also measured
CCCCCNC(=O)NNC(=O)c1ccncc1 | > 1000 µM | > 500 | 8 µM (≈ 2 µg/mL) | 125 µM (≈ 31.3 µg/mL) | 125 µM (≈ 31.3 µg/mL) | 62.5 µM (≈ 15.6 µg/mL) | > 32 | 125 µM (≈ 31.3 µg/mL) | > 32 | 125 µM (≈ 31.3 µg/mL) | 8 µM (≈ 2 µg/mL) | > 1000 µM | > 4 mM | 125 µM (≈ 31.3 µg/mL) | 
CCCNC(=O)NNC(=O)c1ccncc1 | 500 µM (≈ 111 µg/mL) | > 5000 | 1 µM (≈ 0.222 µg/mL) | 8 µM (≈ 1.78 µg/mL) | 4 µM (≈ 0.889 µg/mL) | 4 µM (≈ 0.889 µg/mL) | > 312 | 8 µM (≈ 1.78 µg/mL) | > 312 | 8 µM (≈ 1.78 µg/mL) | 1 µM (≈ 0.222 µg/mL) | 250 µM (≈ 55.6 µg/mL) | > 5 mM | 16 µM (≈ 3.56 µg/mL) | 
CNC(=O)NNC(=O)c1ccncc1 | > 1000 µM | > 5000 | 0.5 µM (≈ 0.0971 µg/mL) | > 1000 µM | 500 µM (≈ 97.1 µg/mL) | 1000 µM (≈ 194 µg/mL) |  | 500 µM (≈ 97.1 µg/mL) |  | 1000 µM (≈ 194 µg/mL) | 1 µM (≈ 0.194 µg/mL) | > 1000 µM | > 5 mM | > 1000 µM | Activity [14]: inactive; Activity [15]: inactive; inhibition [16]: Active; inhibition [17]: Active; inhibition [18]: Active; inhibition [19]: Active; inhibition [20]: Active; Activity [21]: inactive; inhibition [22]: Active; inhibition [23]: Active
